Results taken from ChEMBL document CHEMBL3097989, “Antimicrobial activity of de novo designed cationic peptides against multi-resistant clinical isolates” (Eur J Med Chem, 2014).
Values belong to the substance of their own block, whether it stands above or below them.

Legend:
[1] = test system: Klebsiella pneumoniae; assay: Antibacterial activity against Klebsiella pneumoniae M9170 clinical isolate expressing blaOXA-GIII gene by microdilution test; assay type: functional
How it was run: (§1)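 MIC by standard broth microdilution following CLSI recommendations, in Mueller Hinton broth supplemented with Ca²⁺ (20-25mg/L) and Mg²⁺ (10-12.5mg/L); peptides tested against a panel of multi-resistant clinical isolates plus ATCC reference strains.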

[2] = test system: Klebsiella pneumoniae; assay: Antibacterial activity against Klebsiella pneumoniae M9140 clinical isolate expressing blaCIT gene by microdilution test; assay type: functional; how it was run: as §1
[3] = test system: Klebsiella pneumoniae; assay: Antibacterial activity against Klebsiella pneumoniae PFAV3 by microdilution test; assay type: functional; how it was run: as §1
[4] = test system: Acinetobacter sp.; assay: Antibacterial activity against Acinetobacter sp. M7978 clinical isolate expressing blaIMP-1 gene by microdilution test; assay type: functional; how it was run: as §1
[5] = test system: Acinetobacter sp.; assay: Antibacterial activity against Acinetobacter sp. M5949 clinical isolate expressing blaOXA-23 and blaOXA-GVI gene by microdilution test; assay type: functional; how it was run: as §1
[6] = test system: Acinetobacter sp.; assay: Antibacterial activity against Acinetobacter sp. PFAV1 clinical isolate expressing blaOXA-51, blaOXA-58 and blaPER gene by microdilution test; assay type: functional; how it was run: as §1
[7] = test system: Acinetobacter sp.; assay: Antibacterial activity against Acinetobacter sp. M5282 clinical isolate expressing blaOXA-51 gene by microdilution test; assay type: functional; how it was run: as §1
[8] = test system: Acinetobacter sp.; assay: Antibacterial activity against Acinetobacter sp. M9665 clinical isolate expressing blaOXA-51 gene by microdilution test; assay type: functional; how it was run: as §1
[9] = test system: Pseudomonas aeruginosa; assay: Antibacterial activity against Pseudomonas aeruginosa M7525 clinical isolate expressing blaSPM gene by microdilution test; assay type: functional
How it was run: (§2)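 MIC by standard broth microdilution following CLSI recommendations, in Mueller Hinton broth supplemented with Ca²⁺ (20-25 mg/L) and Mg²⁺ (10-12.5 mg/L); ATCC reference strains included in the panel.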

[10] = test system: Pseudomonas aeruginosa; assay: Antibacterial activity against Pseudomonas aeruginosa M5200 clinical isolate expressing blaVIM and blaGES-1 gene by microdilution test; assay type: functional; how it was run: as §2
[11] = test system: Pseudomonas aeruginosa; assay: Antibacterial activity against Pseudomonas aeruginosa M5109 clinical isolate expressing blaVIM and blaGES-1 gene by microdilution test; assay type: functional; how it was run: as §2
[12] = test system: Pseudomonas aeruginosa; assay: Antibacterial activity against Pseudomonas aeruginosa M7728 clinical isolate expressing blaIMP gene by microdilution test; assay type: functional; how it was run: as §2
[13] = test system: Pseudomonas aeruginosa; assay: Antibacterial activity against Pseudomonas aeruginosa M7723 clinical isolate expressing blaKPC-2 gene by microdilution test; assay type: functional; how it was run: as §2
[14] = test system: Pseudomonas aeruginosa; assay: Antibacterial activity against Pseudomonas aeruginosa M13513 clinical isolate expressing blaKPC-2 gene by microdilution test; assay type: functional; how it was run: as §1
[15] = test system: Pseudomonas aeruginosa; assay: Antibacterial activity against Pseudomonas aeruginosa M7907 clinical isolate expressing blaPER gene by microdilution test; assay type: functional; how it was run: as §2
[16] = test system: Pseudomonas aeruginosa; assay: Antibacterial activity against Pseudomonas aeruginosa ATCC 27853 by microdilution test; assay type: functional; how it was run: as §1
[17] = Toxicity in human RBC assessed as hemolytic activity relative to control; assay type: cell-based, Erythrocyte; conditions: red blood cells (RBC), read-out: Activity
How it was run: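 Heparinized human whole blood diluted 3x in PBS and centrifuged 10 min at 1500 rpm, repeated three times. Cells resuspended to 10% (v/v), then diluted to about 0.5% (v/v). Peptides added at various concentrations for 30 min at 37 °C. Supernatant absorbance read at 550 nm. Lysis calculated against buffer (0%) and water (100%). Readings taken in triplicate and averaged.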

[18] = test system: Enterococcus faecium; assay: Antibacterial activity against Enterococcus faecium M2664 clinical isolate expressing vanA gene by microdilution test; assay type: functional; how it was run: as §1
[19] = test system: Enterococcus faecium; assay: Antibacterial activity against Enterococcus faecium M2481 clinical isolate expressing vanB gene by microdilution test; assay type: functional; how it was run: as §1
[20] = test system: Enterococcus faecium; assay: Antibacterial activity against Enterococcus faecium M2619 clinical isolate expressing vanB gene by microdilution test; assay type: functional; how it was run: as §1
[21] = test system: Enterococcus faecium; assay: Antibacterial activity against Enterococcus faecium PZAP95 by microdilution test; assay type: functional; how it was run: as §1
[22] = test system: Enterococcus faecalis; assay: Antibacterial activity against Enterococcus faecalis M6983 clinical isolate expressing vanA gene by microdilution test; assay type: functional; how it was run: as §1
[23] = test system: Enterococcus faecalis; assay: Antibacterial activity against Enterococcus faecalis M4449 clinical isolate expressing vanA gene by microdilution test; assay type: functional; how it was run: as §1
[24] = test system: Enterococcus faecalis; assay: Antibacterial activity against Enterococcus faecalis ATCC 51299 clinical isolate expressing vanB gene by microdilution test; assay type: functional; how it was run: as §1
[25] = test system: Staphylococcus hominis; assay: Antibacterial activity against Staphylococcus hominis M2967 clinical isolate expressing mecA gene by microdilution test; assay type: functional; how it was run: as §2
[26] = test system: Staphylococcus hominis; assay: Antibacterial activity against Staphylococcus hominis M2973 clinical isolate expressing mecA gene by microdilution test; assay type: functional; how it was run: as §2
[27] = test system: Staphylococcus haemolyticus; assay: Antibacterial activity against Staphylococcus haemolyticus M3014 by microdilution test; assay type: functional; how it was run: as §2
[28] = test system: Staphylococcus saprophyticus; assay: Antibacterial activity against Staphylococcus saprophyticus M2981 clinical isolate expressing mecA gene by microdilution test; assay type: functional; how it was run: as §2
[29] = test system: Staphylococcus epidermidis; assay: Antibacterial activity against Staphylococcus epidermidis M2921 clinical isolate expressing mecA gene by microdilution test; assay type: functional; how it was run: as §2
[30] = test system: Staphylococcus epidermidis; assay: Antibacterial activity against Staphylococcus epidermidis M2919 clinical isolate expressing mecA gene by microdilution test; assay type: functional; how it was run: as §2
[31] = test system: Staphylococcus aureus; assay: Antibacterial activity against Staphylococcus aureus M6784 clinical isolate expressing mecA gene by microdilution test; assay type: functional; how it was run: as §2
[32] = test system: Staphylococcus aureus; assay: Antibacterial activity against Staphylococcus aureus M4046 clinical isolate expressing mecA gene by microdilution test; assay type: functional; how it was run: as §2
[33] = test system: Staphylococcus aureus; assay: Antibacterial activity against Staphylococcus aureus M2832 clinical isolate expressing mecA gene by microdilution test; assay type: functional; how it was run: as §2
[34] = test system: Staphylococcus aureus; assay: Antibacterial activity against Staphylococcus aureus M6794 clinical isolate expressing mecA gene by microdilution test; assay type: functional; how it was run: as §2
[35] = test system: Staphylococcus aureus; assay: Antibacterial activity against Staphylococcus aureus M6276 clinical isolate expressing ermA and lnuA gene by microdilution test; assay type: functional; how it was run: as §2
[36] = test system: Staphylococcus aureus; assay: Antibacterial activity against Staphylococcus aureus P204 clinical isolate expressing ermA gene by microdilution test; assay type: functional; how it was run: as §2
[37] = test system: Staphylococcus aureus; assay: Antibacterial activity against Staphylococcus aureus P28 clinical isolate expressing ermA gene by microdilution test; assay type: functional; how it was run: as §2
[38] = test system: Staphylococcus aureus; assay: Antibacterial activity against Staphylococcus aureus ATCC 29213 by microdilution test; assay type: functional; how it was run: as §2
[39] = test system: Escherichia coli; assay: Antibacterial activity against Escherichia coli M5306 clinical isolate expressing blaPER-2, blaCTX-M-2 and blaTEM-1 gene by microdilution test; assay type: functional; how it was run: as §1
[40] = test system: Escherichia coli; assay: Antibacterial activity against Escherichia coli PLCA1 clinical isolate expressing blaCTX-M-2 and blaTEM-1 gene by microdilution test; assay type: functional; how it was run: as §1
[41] = test system: Escherichia coli; assay: Antibacterial activity against Escherichia coli PABC11 clinical isolate expressing blaCTX-M-2 gene by microdilution test; assay type: functional; how it was run: as §1
[42] = test system: Escherichia coli; assay: Antibacterial activity against Escherichia coli PCOS15 clinical isolate expressing blaPER-2 and blaTEM-1 gene by microdilution test; assay type: functional; how it was run: as §1
[43] = test system: Escherichia coli; assay: Antibacterial activity against Escherichia coli M7859 clinical isolate expressing blaCIT gene by microdilution test; assay type: functional; how it was run: as §1
[44] = test system: Klebsiella pneumoniae; assay: Antibacterial activity against Klebsiella pneumoniae M9885 clinical isolate expressing blaKPC-2 gene by microdilution test; assay type: functional; how it was run: as §1
[45] = test system: Klebsiella pneumoniae; assay: Antibacterial activity against Klebsiella pneumoniae M13540 clinical isolate expressing blaKPC-2 gene by microdilution test; assay type: functional; how it was run: as §1
[46] = test system: Klebsiella pneumoniae; assay: Antibacterial activity against Klebsiella pneumoniae M7647 clinical isolate expressing blaVIM, blaCTX-M-2, blaTEM-1 and blaSHV-1 gene by microdilution test; assay type: functional; how it was run: as §1
[47] = test system: Klebsiella pneumoniae; assay: Antibacterial activity against Klebsiella pneumoniae M1803 clinical isolate expressing blaPER-2, blaCTX-M-2, blaTEM-1, blaSHV and blaOXA-9 gene by microdilution test; assay type: functional; how it was run: as §1
[48] = test system: Klebsiella pneumoniae; assay: Antibacterial activity against Klebsiella pneumoniae M9310 clinical isolate expressing blaCTX-M-2, blaTEM-1 and blaSHV-1 gene by microdilution test; assay type: functional; how it was run: as §1

- MIC90 [1]: 64 µg/mL
- MIC90 [2]: 32 µg/mL
- MIC90 [3]: 128 µg/mL
- MIC90 [4]: 64 µg/mL
- MIC90 [5]: 256 µg/mL
- MIC90 [6]: 64 µg/mL
- MIC90 [7]: 64 µg/mL
- MIC90 [8]: 128 µg/mL
- MIC90 [9]: 64 µg/mL
- MIC90 [10]: 64 µg/mL
- MIC90 [11]: 64 µg/mL
- MIC90 [12]: 64 µg/mL
- MIC90 [13]: 32 µg/mL
- MIC90 [14]: 64 µg/mL
- MIC90 [15]: 64 µg/mL
- MIC90 [16]: 64 µg/mL
- MIC90 [18]: 8 µg/mL
- MIC90 [19]: 16 µg/mL
- MIC90 [20]: 16 µg/mL
- MIC90 [21]: 16 µg/mL
- MIC90 [22]: 128 µg/mL
- MIC90 [23]: 128 µg/mL
- MIC90 [24]: 256 µg/mL
- MIC90 [25]: 8 µg/mL
- MIC90 [26]: 4 µg/mL
- MIC90 [28]: 8 µg/mL
- MIC90 [29]: 8 µg/mL
- MIC90 [30]: 8 µg/mL
- MIC90 [31]: 32 µg/mL
- MIC90 [32]: 32 µg/mL
- MIC90 [33]: 64 µg/mL
- MIC90 [34]: 64 µg/mL
- MIC90 [35]: 64 µg/mL
- MIC90 [36]: 32 µg/mL
- MIC90 [37]: 64 µg/mL
- MIC90 [38]: 32 µg/mL
- MIC90 [39]: 64 µg/mL
- MIC90 [40]: 64 µg/mL
- MIC90 [41]: 32 µg/mL
- MIC90 [42]: 64 µg/mL
- MIC90 [43]: 16 µg/mL
- MIC90 [44]: 32 µg/mL
- MIC90 [45]: 64 µg/mL
- MIC90 [46]: 32 µg/mL
- MIC90 [47]: 64 µg/mL
- MIC90 [48]: 32 µg/mL
Substance: H-RIVQRIKKWLLKWKKLGY-NH2
- hemolysis [17]: 9.5%
- MIC90 [27]: 8 µg/mL

- MIC90 [1]: > 1020 µg/mL
- MIC90 [2]: 1020 µg/mL
- MIC90 [3]: 1020 µg/mL
- MIC90 [4]: 64 µg/mL
- MIC90 [5]: 256 µg/mL
- MIC90 [6]: 64 µg/mL
- MIC90 [7]: 64 µg/mL
- MIC90 [8]: 128 µg/mL
- MIC90 [9]: 64 µg/mL
- MIC90 [10]: 64 µg/mL
- MIC90 [11]: 128 µg/mL
- MIC90 [12]: 128 µg/mL
- MIC90 [13]: 64 µg/mL
- MIC90 [14]: 32 µg/mL
- MIC90 [15]: 128 µg/mL
- MIC90 [16]: 64 µg/mL
- MIC90 [18]: 16 µg/mL
- MIC90 [19]: 32 µg/mL
- MIC90 [20]: 32 µg/mL
- MIC90 [21]: 32 µg/mL
- MIC90 [22]: 64 µg/mL
- MIC90 [23]: 128 µg/mL
- MIC90 [24]: 256 µg/mL
- MIC90 [25]: 8 µg/mL
- MIC90 [26]: 4 µg/mL
- MIC90 [28]: 16 µg/mL
- MIC90 [29]: 8 µg/mL
- MIC90 [30]: 16 µg/mL
- MIC90 [31]: 32 µg/mL
- MIC90 [32]: 32 µg/mL
- MIC90 [33]: 32 µg/mL
- MIC90 [34]: 32 µg/mL
- MIC90 [35]: 16 µg/mL
- MIC90 [36]: 64 µg/mL
- MIC90 [37]: 32 µg/mL
- MIC90 [38]: 32 µg/mL
- MIC90 [39]: 256 µg/mL
- MIC90 [40]: 128 µg/mL
- MIC90 [41]: 128 µg/mL
- MIC90 [42]: 128 µg/mL
- MIC90 [43]: 128 µg/mL
- MIC90 [44]: > 1020 µg/mL
- MIC90 [45]: > 1020 µg/mL
- MIC90 [46]: > 1020 µg/mL
- MIC90 [47]: > 1020 µg/mL
- MIC90 [48]: > 1020 µg/mL
Substance: H-WPKWWKWKRRWGRKKAKKRRG-NH2
- hemolysis [17]: 3.4%
- MIC90 [27]: 16 µg/mL
